Test results taken from ChEMBL document CHEMBL4428128, “Design, synthesis, crystal structure, biological evaluation and molecular docking studies of carbazole-arylpiperazine derivatives” (Bioorg Med Chem, 2016).

Assays:
[1] = biological target: T1, Alpha-1D adrenergic receptor (Rattus norvegicus, UniProt P23944); test: Antagonistic activity at alpha1D adrenoceptor in Sprague-Dawley rat thoracic aorta assessed as inhibition of noradrenaline-induced contractions after 0.5 hrs in presence of alpha2/beta adrenoceptor blocker yohimbine, propranolol by Schild plot analysis; conditions: read-out: pA2 (converted)
T1 sequence (P23944 whole entry): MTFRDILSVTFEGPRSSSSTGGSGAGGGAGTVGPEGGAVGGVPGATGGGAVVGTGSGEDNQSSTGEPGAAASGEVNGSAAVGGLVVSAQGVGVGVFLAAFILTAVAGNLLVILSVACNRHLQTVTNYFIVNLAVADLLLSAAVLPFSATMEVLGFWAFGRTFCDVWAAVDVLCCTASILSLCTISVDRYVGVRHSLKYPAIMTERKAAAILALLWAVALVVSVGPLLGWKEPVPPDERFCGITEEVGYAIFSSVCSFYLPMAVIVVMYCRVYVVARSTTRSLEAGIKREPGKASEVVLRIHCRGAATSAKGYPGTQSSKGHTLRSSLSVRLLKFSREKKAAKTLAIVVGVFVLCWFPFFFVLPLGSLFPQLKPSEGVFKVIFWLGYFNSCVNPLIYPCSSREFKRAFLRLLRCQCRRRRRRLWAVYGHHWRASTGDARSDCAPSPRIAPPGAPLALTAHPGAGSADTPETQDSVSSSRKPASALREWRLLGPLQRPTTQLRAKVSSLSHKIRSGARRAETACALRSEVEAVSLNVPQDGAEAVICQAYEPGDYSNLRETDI
In short: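 Isolated tissue rings (aorta rings about 4 mm) held in Krebs–Henseleit buffer (pH 7.4, 37 °C, O2/CO2 19:1), equilibrated 1.5 h under optimal tension, primed three times with noradrenaline, then washed. Antagonist preincubated 0.5 h. Noradrenaline concentration–response curves run 1 h apart, without and with antagonist, in continuous yohimbine and propranolol. Responses expressed as % of pre-incubation NA Emax.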

[2] = biological target: T2, Alpha-1B adrenergic receptor (Rattus norvegicus, UniProt P15823); test: Antagonistic activity at alpha1B adrenoceptor in Sprague-Dawley rat spleen assessed as inhibition of noradrenaline-induced contractions after 0.5 hrs in presence of alpha2/beta adrenoceptor blocker yohimbine, propranolol by Schild plot analysis; format: tissue-based; conditions: read-out: pA2 (converted)
T2 sequence (P15823 whole entry): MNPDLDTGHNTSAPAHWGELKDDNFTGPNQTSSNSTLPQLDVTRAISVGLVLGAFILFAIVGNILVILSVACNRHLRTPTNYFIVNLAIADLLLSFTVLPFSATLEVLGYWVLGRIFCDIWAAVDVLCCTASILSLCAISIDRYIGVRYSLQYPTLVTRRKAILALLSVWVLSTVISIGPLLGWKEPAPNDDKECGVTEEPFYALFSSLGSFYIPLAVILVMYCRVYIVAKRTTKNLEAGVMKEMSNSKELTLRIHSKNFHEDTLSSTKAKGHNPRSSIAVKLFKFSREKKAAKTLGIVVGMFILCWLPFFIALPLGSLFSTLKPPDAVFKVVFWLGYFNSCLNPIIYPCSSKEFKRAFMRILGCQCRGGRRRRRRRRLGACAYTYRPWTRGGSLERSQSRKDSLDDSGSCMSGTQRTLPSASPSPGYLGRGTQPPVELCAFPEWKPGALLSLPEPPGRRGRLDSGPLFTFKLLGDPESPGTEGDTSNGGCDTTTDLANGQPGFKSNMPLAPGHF

[3] = species: Rattus norvegicus; test: Selectivity ratio of antilog of change in pA2 for alpha1D adrenoceptor in Sprague-Dawley rat thoracic aorta to antilog of change in pA2 for alpha1A adrenoceptor in Sprague-Dawley rat vas deferens
[4] = species: Rattus norvegicus; test: Selectivity ratio of antilog of change in pA2 for alpha1A adrenoceptor in Sprague-Dawley rat vas deferens to antilog of change in pA2 for alpha1B adrenoceptor in Sprague-Dawley rat spleen
[5] = species: Rattus norvegicus; test: Selectivity ratio of antilog of change in pA2 for alpha1D adrenoceptor in Sprague-Dawley rat thoracic aorta to antilog of change in pA2 for alpha1B adrenoceptor in Sprague-Dawley rat spleen
[6] = biological target: T3, Alpha-1A adrenergic receptor (Rattus norvegicus, UniProt P43140); test: Antagonistic activity at alpha1A adrenoceptor in Sprague-Dawley rat vas deferens assessed as inhibition of noradrenaline-induced contractions after 0.5 hrs in presence of alpha2/beta adrenoceptor blocker yohimbine, propranolol by Schild plot analysis; conditions: read-out: pA2 (converted)
T3 sequence (P43140 whole entry): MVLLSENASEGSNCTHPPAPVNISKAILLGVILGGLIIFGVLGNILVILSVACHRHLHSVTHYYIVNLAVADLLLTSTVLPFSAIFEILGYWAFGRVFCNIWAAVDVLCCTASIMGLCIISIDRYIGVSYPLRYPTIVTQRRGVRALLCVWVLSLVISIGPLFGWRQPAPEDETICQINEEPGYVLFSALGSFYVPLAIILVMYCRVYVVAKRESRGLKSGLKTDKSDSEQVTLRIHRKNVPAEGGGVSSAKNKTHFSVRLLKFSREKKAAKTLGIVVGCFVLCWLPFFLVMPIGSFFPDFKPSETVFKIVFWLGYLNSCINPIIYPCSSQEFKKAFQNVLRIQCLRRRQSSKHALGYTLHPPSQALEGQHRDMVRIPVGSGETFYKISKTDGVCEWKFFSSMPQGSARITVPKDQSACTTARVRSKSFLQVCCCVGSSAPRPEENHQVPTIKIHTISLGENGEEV

| Kb [1] [nM] | Kb [2] [µM] | Selectivity ratio [3] | Selectivity ratio [4] | Selectivity ratio [5] | Kb [6] [nM] | SMILES |
| --- | --- | --- | --- | --- | --- | --- |
| 141 | 0.0741 | 3.1 | 0.2 | 0.5 | 437 | COc1ccc(OC)c(N2CCN(CC(O)COc3cccc4[nH]c5ccccc5c34)CC2)c1 (configuration not stated) |
| 87.1 | 6.92 | 21.4 | 3.7 | 79.4 | 1860 | COc1ccc(N2CCN(CC(O)COc3cccc4[nH]c5ccccc5c34)CC2)cc1 (configuration not stated) |
